High-throughput results deposited in PubChem by several laboratories.
The list is not random: actives were taken first. Their share in the collection is about 29%.
CYP2C9 activ = CYP2C9 (human) activation | P11712 | recombinant CYP2C9, luciferin-H conversion, luminescence; hits give high values; factor 1 = untreated enzyme, 0 = blocked | activation factor at 5 µM | 1.4% of 96,000 active | AID 1024;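 active means activation factor of 2 or more for CYP2C9 at a 5 µM dose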;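 further: 0 = sulfaphenazole-blocked wells and 1 = vehicle-only wells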
Target sequence (P11712 whole entry, looked up): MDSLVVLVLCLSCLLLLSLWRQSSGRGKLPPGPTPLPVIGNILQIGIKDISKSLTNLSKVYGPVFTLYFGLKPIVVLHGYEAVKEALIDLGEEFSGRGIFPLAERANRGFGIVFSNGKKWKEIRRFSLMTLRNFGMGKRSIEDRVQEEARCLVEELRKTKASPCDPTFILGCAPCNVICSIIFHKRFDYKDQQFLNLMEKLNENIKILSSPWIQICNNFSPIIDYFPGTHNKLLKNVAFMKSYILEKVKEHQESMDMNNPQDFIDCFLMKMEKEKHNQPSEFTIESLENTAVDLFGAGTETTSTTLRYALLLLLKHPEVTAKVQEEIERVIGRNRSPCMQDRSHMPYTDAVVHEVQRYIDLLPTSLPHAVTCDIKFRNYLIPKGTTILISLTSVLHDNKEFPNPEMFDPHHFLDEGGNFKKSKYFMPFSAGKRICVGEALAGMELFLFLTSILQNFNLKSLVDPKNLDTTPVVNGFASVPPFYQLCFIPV
CYP2C19 inh = human CYP2C19 inhibition; P33261; CYP2C19 Supersomes, luciferin-H EGE luminescence, 30 min; inhibition, % at 5 µM; 21% of 96,000 active; AID 778;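 active means CYP2C19 inhibition above a set limit at 5 µM in the primary screen, cut at about 50% in these data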;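 further: plate controls were negative control wells for no effect and 2.5 mM tranylcypromine positive control for full effect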
CYP2C9 inh = blocks human cytochrome P450 2C9; CYP2C9 Supersomes, luciferin-H conversion, luminescence; 20% of 96,000 active; AID 777; inhibition, % at 5 µM; P11712;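 active means blocking of liver enzyme CYP2C9 beyond about 50% at 5 µM, limit read from the data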
CYP2C19 activ = cytochrome P450 2C19 (human) activation. activation factor at 5 µM. recombinant CYP2C19, luciferin-H EGE luminescence; hits give high values; 0 = fully inhibited enzyme, 1 = untreated enzyme. P33261. AID 1025. 96,000 tested, under 10 active;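 active means activation factor of at least 2 at 5 µM in the primary screen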;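 further: 0 = wells with 2.5 mM tranylcypromine and 1 = vehicle-only wells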
tolC growth inh = growth inhibitors of E. coli BW25113 tolC mutant. OD615. growth inhibition, % at 10 µM (by protocol). 2.2% of 65,000 active. AID 573;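 active means growth inhibition at or above a cutoff equal to the mean over every tested compound plus 3 SD, cut at about 60% in these data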;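 further: growth measured after 20 h incubation at 37 °C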
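Assay system: tolC-deleted E. coli BW25113. Medium: kanamycin-containing LB broth (50 µg/mL). Dosing: 10 µM final, single dose. Timing: bacterial growth with compound for 20 h at 37 °C. Detection: A615 absorbance measurement. Read-out basis: growth inhibition in percent.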
E coli WT exp = E. coli BW25113 growth inhibition, expanded screen; OD600 absorbance; growth inhibition, % at 100 µM; 0.15% of 98,000 active; AID 710;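 active means growth inhibition above about 50% at one test dose, limit read from the data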;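 further: growth measured after 20 h incubation at 37 °C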
An asterisk follows results filed as active.

`O=C(O)CCc1ccc(-c2cccs2)n1-c1ccc(C(=O)O)cc1` gave CYP2C9 activ 2*, CYP2C19 inh -11.5, CYP2C9 inh -103.3, CYP2C19 activ 1.1, tolC growth inh -14.5 and E coli WT exp 4.0.
Screening CC(C)CN(CC(C)C)C(=O)Cc1coc2ccc3ccccc3c12 returned CYP2C9 activ 0.9, CYP2C19 inh 39.9, CYP2C9 inh 11.9, CYP2C19 activ 0.6 and E coli WT exp 3.0.
Screening O=S(=O)(N1CCCCC1)n1nnc2ccccc21 returned CYP2C9 activ 1.2, CYP2C19 inh 82.1*, CYP2C9 inh -16.0, CYP2C19 activ 0.2, tolC growth inh 2.5 and E coli WT exp 6.0.
Screening O=C(O)c1c[nH]c2ccc(S(=O)(=O)N3CCOCC3)cc12 returned CYP2C9 activ 1.1, CYP2C19 inh 0.3, CYP2C9 inh -11.2, CYP2C19 activ 1, tolC growth inh 9.0 and E coli WT exp 2.0.
O=C(CSc1nnc(Cc2cccs2)n1-c1ccc(Cl)cc1)NCc1ccc2c(c1)OCO2 was read as CYP2C9 activ 0.5, CYP2C19 inh 35.4, CYP2C9 inh 54.4*, CYP2C19 activ 0.6 and E coli WT exp -16.0.
Cc1ccc(S(=O)(=O)CC(=O)N2CCCC2)cc1 was read as tolC growth inh 6.6 and E coli WT exp -10.0.
Screening COc1cnc(SCc2ccc(Cl)cc2)nc1Cl returned CYP2C9 activ 0.9, CYP2C19 inh 42.7, CYP2C9 inh 6.1, CYP2C19 activ 0.6 and E coli WT exp 0.0.
COc1ccc(/C=N/NC(=O)CC(=O)NCCc2ccccc2)cc1OC was read as CYP2C9 activ 0.9, CYP2C19 inh 33.4, CYP2C9 inh 7.9, CYP2C19 activ 0.7 and E coli WT exp -7.0.
`CCc1ccc2nc(-c3cccc(C)c3)nc(SCC(=O)NCC3CCCO3)c2c1` (stereo not given) gave CYP2C9 activ 0.2, CYP2C19 inh 60.5*, CYP2C9 inh 75.1*, CYP2C19 activ 0.4 and E coli WT exp -9.0.
Screening COc1ccc(/C=C/C(O)=C2/C(=O)N(C)C3(C)CC2c2ccccc2O3)cc1 (stereo not given) returned CYP2C9 activ 0.9, CYP2C19 inh 12.1, CYP2C9 inh 13.2, CYP2C19 activ 0.9, tolC growth inh 16.8 and E coli WT exp -22.0.
`Cc1ccc(-n2c(CCc3ccccc3)nnc2SCC(=O)NCc2ccccc2)cc1C` gave CYP2C9 activ 0.5, CYP2C19 inh 67.0*, CYP2C9 inh 47.9, CYP2C19 activ 0.3 and E coli WT exp -29.0.
For CN(c1ccccc1)S(=O)(=O)c1ccc(C(=O)OCC(=O)NCc2ccco2)cc1 the results were CYP2C9 activ 0.1, CYP2C19 inh 97.1*, CYP2C9 inh 94.4*, CYP2C19 activ 0, tolC growth inh 3.3 and E coli WT exp 1.0.
For Cn1c(SCC(=O)Nc2nccs2)nnc1-c1ccc(S(=O)(=O)N2CCCC2)cc1 the results were CYP2C9 activ 0.9, CYP2C19 inh 9.5, CYP2C9 inh 6.5, CYP2C19 activ 0.9 and E coli WT exp 1.0.
For COc1c(Cl)cc(-c2noc(C)c2C(=O)NCCc2ccc(C)cc2)cc1Cl the results were CYP2C9 activ 0.6, CYP2C19 inh -2.3, CYP2C9 inh 39.3, CYP2C19 activ 1 and E coli WT exp 1.0.
For C=CCc1c(O)nc(SCC(=O)c2ccccc2)[nH]c1=O the results were CYP2C9 activ 0.6, CYP2C19 inh 4.4, CYP2C9 inh 37.5, CYP2C19 activ 1 and E coli WT exp 7.0.
For CC(C)n1c(SCC(=O)N2CCCc3ccccc32)nc2c1c(=O)n(C)c(=O)n2C the results were tolC growth inh 2.8.
Screening C=C(C)COc1ccc2oc(C)c(C(=O)OCCOC)c2c1 returned CYP2C9 activ 0.4, CYP2C19 inh 84.2*, CYP2C9 inh 60.0*, CYP2C19 activ 0.2, tolC growth inh 14.2 and E coli WT exp 7.0.
O=C(CSc1n[nH]c(-c2ccco2)n1)N1c2ccccc2Sc2ccccc21 was read as CYP2C9 activ 0.5, CYP2C19 inh 48.1, CYP2C9 inh 51.6*, CYP2C19 activ 0.5, tolC growth inh 73.2* and E coli WT exp 0.0.
Screening CCN(CC)S(=O)(=O)c1ccc(-c2nnc(SCC(=O)Nc3ccc4c(c3)OCO4)o2)cc1 returned CYP2C9 activ 0.3, CYP2C19 inh 28.0, CYP2C9 inh 72.4*, CYP2C19 activ 0.7, tolC growth inh -9.9 and E coli WT exp 7.0.
For OCCNc1ncnc2ccc(Br)cc12 the results were CYP2C9 activ 1.1, CYP2C19 inh -14.2, CYP2C9 inh -6.1, CYP2C19 activ 1.1, tolC growth inh 7.0 and E coli WT exp 18.0.
Cc1nnc(Nc2ccc(C(=O)N3CCOCC3)cc2)c2ccccc12 was read as CYP2C9 activ 0.6, CYP2C19 inh 11.7, CYP2C9 inh 41.2, CYP2C19 activ 0.9, tolC growth inh -14.6 and E coli WT exp 3.0.
Screening C=CCC(C=C)S(=O)(=O)c1ccc(C)cc1 (stereo not given) returned CYP2C9 activ 0.9, CYP2C19 inh 86.7*, CYP2C9 inh 14.1, CYP2C19 activ 0.1 and E coli WT exp 1.0.
For Cc1ccc(NC(=O)CSc2nnc(-c3ccccc3Br)o2)cc1C the results were CYP2C9 activ 0.3, CYP2C19 inh 50.6*, CYP2C9 inh 73.3*, CYP2C19 activ 0.5, tolC growth inh 31.3 and E coli WT exp -17.0.
Screening CCOC(=O)c1sc(NC(=O)CSc2ccccn2)c(C#N)c1C returned CYP2C9 activ 1.1, CYP2C19 inh -11.9, CYP2C9 inh -7.7, CYP2C19 activ 1.1, tolC growth inh -0.9 and E coli WT exp -4.0.
Screening O=C(N/N=C/c1c[nH]c2ccccc12)c1ccn(Cc2ccc(Cl)cc2Cl)n1 returned CYP2C9 activ 0.3, CYP2C19 inh 56.8*, CYP2C9 inh 69.6*, CYP2C19 activ 0.4 and E coli WT exp -5.0.
Screening O/N=C(\c1ccc(Cl)cc1)c1ncc(C(F)(F)F)cc1Cl returned CYP2C9 activ 0.1, CYP2C19 inh 98.0*, CYP2C9 inh 86.5*, CYP2C19 activ 0 and E coli WT exp 16.0.
`CCC(C)C(=O)N1CCc2cc(-c3csc(N)n3)ccc21` (stereo not given) gave CYP2C9 activ 0.3, CYP2C19 inh 78.2*, CYP2C9 inh 70.2*, CYP2C19 activ 0.2, tolC growth inh 22.9 and E coli WT exp 8.0.
For O=C(Nc1ccc2c(c1)OCO2)N1CCN(C(=O)C2CCCO2)CC1 (stereo not given) the results were tolC growth inh -15.6 and E coli WT exp -7.0.
